# Measured values pooled from the literature.
# Compare with care: the assays were run in different laboratories.
# TYK2 JH1: Non-receptor tyrosine-protein kinase TYK2, JH1 (TYK2, Homo sapiens, UniProt P29597)
# NPY1R: Neuropeptide Y receptor type 1 (NPY1R, Homo sapiens, UniProt P25929)
# MC3R: Melanocortin receptor 3 (MC3R, Homo sapiens, UniProt P41968)
# TAOK1: Serine/threonine-protein kinase TAO1 (TAOK1, Homo sapiens, UniProt Q7L7X3)
SMILES,target,assay,system,conditions,endpoint,result
N#Cc1ccc(NC(=O)Nc2ccccc2)cc1,TYK2 JH1,"cell-free assay, competition with immobilised ligand",,25 µM,remaining binding,99%
NC/C(=C\F)COc1cccc(Cn2c(=S)[nH]c(=O)c3[nH]cnc32)c1,NPY1R,"ligand displacement, radioligand",,10 µM,inhibition,< 50%
CC(=O)N[C@@H](CCCNC(=N)N)C(=O)N[C@H]1CSSC[C@@H](C(N)=O)NC(=O)[C@H](Cc2c[nH]c3ccccc23)NC(=O)[C@H](CCCNC(=N)N)NC(=O)[C@@H](Cc2ccccc2)NC(=O)[C@H](Cc2c[nH]cn2)NC(=O)[C@@H](C)NC1=O,MC3R,"cAMP, agonist",CHO-K1,,Emax,88%
CCCCC(=O)Nc1ccc(-c2ccc3ncn(CCC)c(=O)c3c2)cn1,"Calcium/calmodulin-dependent protein kinase type 1B (PNCK, Homo sapiens, UniProt Q6P2M8)","binding, competition with immobilised ligand",,0.5 µM,remaining binding,85%
C#Cc1cc(-c2cc(Nc3nc(N[C@@H](C)c4ccc(F)cn4)ncc3Cl)n[nH]2)ccc1C=O,"Non-receptor tyrosine-protein kinase TYK2 (TYK2, Homo sapiens, UniProt P29597)","enzyme activity, inhibitor",,0.2 µM,inhibition,67.2%
C1=C/COCc2cc(ccc2OCCN2CCCC2)Nc2nccc(n2)-c2cccc(c2)COC/1,TYK2 JH1,cell-free assay,,0.1 µM,remaining signal,52%
CCCC[C@H](NC(C)=O)C(=O)N[C@H]1CC(=O)NCCCC[C@@H](C(=O)N2CCC[C@@H]2C(=O)N[C@@H](C(=O)N2CCC[C@@H]2C(N)=O)C(C)C)NC(=O)[C@H](Cc2c[nH]c3ccccc23)NC(=O)[C@H](CCCNC(=N)N)NC(=O)[C@@H](Cc2ccccc2)NC(=O)[C@@H]2CCCN2C1=O,"Melanocyte-stimulating hormone receptor (MC1R, Homo sapiens, UniProt Q01726)","cAMP, agonist",,,Emax,102%
Cc1cc2c(C(N)=O)c(N)n(-c3c(C)ccc(O)c3C)c2nc1C,"Serine/threonine-protein kinase B-raf (BRAF, Homo sapiens, UniProt P15056)","enzyme activity, inhibitor, ADP detection",,10 µM,inhibition,100%
Cc1cc(S(=O)(=O)N[C@H]2CC[C@H](CN3CCN(c4ccc(C5CCC(=O)NC5=O)cc4F)CC3)CC2)ccc1Nc1ncc(C(F)(F)F)c(N2CCC[C@](C)(O)C2)n1 (stereo partly drawn),TAOK1,"binding, competition with immobilised ligand",,1 µM,remaining binding,72%
CCN1/C(=C/C(C)=O)Sc2ccc(F)cc21,"Adenosine receptor A3 (ADORA3, Homo sapiens, UniProt P0DMS8)","ligand displacement, radioligand",,10 µM,inhibition,12.4%
CCCC[C@H](NC(C)=O)C(=O)N[C@@H](C)C(=O)N[C@@H](Cc1c[nH]cn1)C(=O)N[C@@H](Cc1ccccc1)C(=O)N[C@@H](CCCNC(=N)N)C(=O)N[C@H](Cc1c[nH]c2ccccc12)C(=O)N[C@@H](CC(=O)O)C(=O)N[C@@H](CCCNC(=N)N)C(=O)N[C@@H](Cc1ccccc1)C(=O)N[C@@H](C(=O)N1CCC[C@@H]1C(N)=O)C(C)C,MC3R,"cAMP, agonist",CHO-K1,,Emax,100%
Cc1cc(O)c(-c2ccc([C@@H](C)CN(C)C)cc2)c2c1[nH]c(=O)c1sccc12,"Cyclin-dependent kinase 6 (CDK6, Homo sapiens, UniProt Q00534)","enzyme activity, inhibitor",,0.1 µM,inhibition,1.19%
C[C@]1(O)CCCN(c2nc(Nc3ccc(S(=O)(=O)N[C@H]4CC[C@H](CN5CCN(c6ccc(C7CCC(=O)NC7=O)cc6F)CC5)CC4)cc3Cl)ncc2C(F)(F)F)C1 (stereo partly drawn),TAOK1,"binding, competition with immobilised ligand",,1 µM,remaining binding,91%
Cc1cc(F)cc2c(CCC(=O)N[C@@H]3C(=O)NC[C@H]3O)c(-c3ccc(F)cc3)[nH]c12,NPY1R,cell-free assay,,10 µM,inhibition,1%
COc1ccc2oc(-c3ccc4nc(N)oc4c3)c/c(=N\c3ccccc3NC(=O)CCN)c2c1,"Cyclin-dependent kinase 6, with cyclin D3 (CDK6, Homo sapiens, UniProt Q00534)",binding,,1 µM,remaining binding,98%
